≈ marks a conversion by molar mass, not a printed value.
Key:
Mus musculus [1] = assay: In vivo antitumor activity against P388 Lymphocytic Leukemia in mice at 7.75 mg/kg expressed as T/C value; format: functional
Mus musculus [2] = assay: In vivo antitumor activity against P388 Lymphocytic Leukemia measured as survivors on day 5 at 62 mg/kg; 6/6; format: functional
Mus musculus [3] = assay: In vivo antitumor activity against P388 Lymphocytic Leukemia in mice at 62 mg/kg expressed as T/C value; format: functional
Mus musculus [4] = assay: In vivo antitumor activity against P388 Lymphocytic Leukemia measured as Survivors on day 5 at 15.5 mg/kg; 5/6; format: functional
Mus musculus [5] = assay: In vivo antitumor activity against P388 Lymphocytic Leukemia in mice at 31 mg/kg expressed as T/C value; format: functional
Mus musculus [6] = assay: In vivo antitumor activity against P388 Lymphocytic Leukemia measured as Survivors on day 5 at 31 mg/kg; 6/6; format: functional
Mus musculus [7] = assay: In vivo antitumor activity against P388 Lymphocytic Leukemia measured as Survivors on day 5 at 7.75 mg/kg; 6/6; format: functional
Mus musculus [8] = assay: In vivo antitumor activity against P388 Lymphocytic Leukemia in mice at 15.5 mg/kg expressed as T/C value; format: functional
Mus musculus [9] = assay: In vivo antitumor activity against P388 Lymphocytic Leukemia measured as Survivors on day 5 at 400 mg/kg, w.r.t. compound 6; 4/4; format: functional
Mus musculus [10] = assay: In vivo antitumor activity against P388 Lymphocytic Leukemia in mice at 400 mg/kg expressed as T/C value w.r.t. compound 6; format: functional
Mus musculus [11] = assay: In vivo antitumor activity against P388 Lymphocytic Leukemia measured as Survivors on day 5 at 800 mg/kg, w.r.t. compound 6; 4/4; format: functional
Mus musculus [12] = assay: In vivo antitumor activity against P388 Lymphocytic Leukemia measured as Survivors on day 5 at 200 mg/kg, w.r.t. compound 6; 4/4; format: functional
Mus musculus [13] = assay: In vivo antitumor activity against P388 Lymphocytic Leukemia in mice at 200 mg/kg expressed as T/C value w.r.t. compound 6; format: functional
Mus musculus [14] = assay: In vivo antitumor activity against P388 Lymphocytic Leukemia in mice at 800 mg/kg expressed as T/C value w.r.t. compound 6; format: functional
A204 = assay: In vitro cytotoxicity against human A204 Rhabdomyosarcoma cell line; format: functional, cell-based
How it was run: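 A204 human rhabdomyosarcoma soft-agarose colony assay. 10^4 trypsin/EDTA-dissociated cells in 0.3% agarose over a 0.5% agarose base, in DMEM with 10% FCS, at 37 °C and 5% CO2. Compound was applied in an upper medium layer on day 1 for 24 h, then washed out. Colonies >60 µm were counted after 7–9 days by tetrazolium stain and image analysis. Quadruplicates with vehicle controls, at least four concentrations up to 100 or 1000 µg/mL. IC50 from a monoexponential least-squares fit over at least three preparations, mean ± SE.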

Mus musculus [15] = assay: In vivo antitumor activity against P388 Lymphocytic Leukemia in mice at 71 mg/kg expressed as T/C value; format: functional
Mus musculus [16] = assay: In vivo antitumor activity against P388 Lymphocytic Leukemia measured as Survivors on day 5 at 17.75 mg/kg; 5/6; format: functional
Mus musculus [17] = assay: In vivo antitumor activity against P388 Lymphocytic Leukemia measured as Survivors on day 5 at 35.5 mg/kg; 6/6; format: functional
Mus musculus [18] = assay: In vivo antitumor activity against P388 Lymphocytic Leukemia in mice at 8.88 mg/kg expressed as T/C value; format: functional
Mus musculus [19] = assay: In vivo antitumor activity against P388 Lymphocytic Leukemia in mice at 17.75 mg/kg expressed as T/C value; format: functional
Mus musculus [20] = assay: In vivo antitumor activity against P388 Lymphocytic Leukemia measured as Survivors on day 5 at 8.88 mg/kg; 6/6; format: functional
Mus musculus [21] = assay: In vivo antitumor activity against P388 Lymphocytic Leukemia measured as Survivors on day 5 at 71 mg/kg; 5/6; format: functional
Mus musculus [22] = assay: In vivo antitumor activity against P388 Lymphocytic Leukemia in mice at 35.5 mg/kg expressed as T/C value; format: functional
Mus musculus [23] = assay: In vivo antitumor activity against P388 Lymphocytic Leukemia measured as Survivors on day 5 at 100 mg/kg, w.r.t. compound 6; 6/6; format: functional
Mus musculus [24] = assay: In vivo antitumor activity against P388 Lymphocytic Leukemia in mice at 100 mg/kg expressed as T/C value w.r.t. compound 6; format: functional
Mus musculus [25] = assay: In vivo antitumor activity against P388 Lymphocytic Leukemia measured as Survivors on day 5 at 400 mg/kg, w.r.t. compound 6; 6/6; format: functional
Mus musculus [26] = assay: In vivo antitumor activity against P388 Lymphocytic Leukemia measured as Survivors on day 5 at 800 mg/kg, w.r.t. compound 6; 6/6; format: functional
Mus musculus [27] = assay: In vivo antitumor activity against P388 Lymphocytic Leukemia measured as Survivors on day 5 at 200 mg/kg, w.r.t. compound 6; 5/6; format: functional

## CCC(O)(C(=O)OCC1=CC[N+]2([O-])CC[C@H](OC(=O)[C@](O)(CC)c3ccccc3)[C@@H]12)c1ccccc1 (some centres not stated)
Mus musculus [1]
  T/C: 106%
Mus musculus [2]
  Survivors: 6
Mus musculus [3]
  T/C: 127%
Mus musculus [4]
  Survivors: 5
Mus musculus [5]
  T/C: 109%
Mus musculus [6]
  Survivors: 6
Mus musculus [7]
  Survivors: 6
Mus musculus [8]
  T/C: 100%

## CC(C)C(O)(C(=O)OC1CCN2CCC(CO)C12)C(C)O (configuration not stated)
Mus musculus [9]
  Survivors: 4
Mus musculus [10]
  T/C: 123%
Mus musculus [11]
  Survivors: 4
Mus musculus [12]
  Survivors: 4
Mus musculus [13]
  T/C: 126%
Mus musculus [14]
  T/C: 180%

## CC(C)[C@](O)(C(=O)OCC1=CC[N+]2([O-])CC[C@@H](O)[C@@H]12)[C@H](C)O (some centres not stated) [INDICINE N-OXIDE]
A204
  IC50: 125 µg/mL (≈ 396 µM)

## C[C@H]1C(=O)O[C@@H]2CC[N+]3([O-])CC=C(COC(=O)[C@](C)(O)[C@]1(C)O)[C@H]23 (some centres not stated) [MONOCROTALINE N-OXIDE]
A204
  IC50: 721 µg/mL (≈ 2110 µM)

## CCC(O)(C(=O)OCC1=CC[N+]2([O-])CC[C@H](OC(=O)[C@@](O)(CC)c3ccccc3)[C@@H]12)c1ccccc1 (some centres not stated)
Mus musculus [15]
  T/C: 109%
Mus musculus [16]
  Survivors: 5
Mus musculus [17]
  Survivors: 6
Mus musculus [18]
  T/C: 107%
Mus musculus [19]
  T/C: 100%
Mus musculus [20]
  Survivors: 6
Mus musculus [21]
  Survivors: 5
Mus musculus [22]
  T/C: 106%

## CC(C)C(O)(C(=O)OCC1CCN2CC[C@@H](O)[C@@H]12)C(C)O.CC(C)C(O)(C(=O)OCC1CC[N+]2([O-])CC[C@@H](O)[C@@H]12)C(C)O (some centres not stated)
Mus musculus [23]
  Survivors: 6
Mus musculus [24]
  T/C: 101%
Mus musculus [10]
  T/C: 120%
Mus musculus [25]
  Survivors: 6
Mus musculus [26]
  Survivors: 6
Mus musculus [13]
  T/C: 118%
Mus musculus [27]
  Survivors: 5
Mus musculus [14]
  T/C: 146%
